Results from different studies.
Lines come from different studies, so protocols differ.
Cell line: MOLM-13
Effect on: cell growth or viability

c1cc(N2CCCCC2)ccc1Nc1cc2ncc(OCC3CCNCC3)nc2cc1-c1ccc(N2CCCCC2)cc1
EC50 (XTT; 7 days): 2800 nM

CN(C)CCNC(=O)c1ccc(-c2nc3ccc4[nH]ncc4c3c3c2CCCC3)cc1
GI50 (72 h): 100 nM

COc1ccc2/c(=N/c3ccccc3NC(=O)[C@@H](N)C(C)(C)C)cc(-c3ccc4c(c3)OCCO4)oc2c1
inhibition (CCK-8; 1 µM): 2.86%

Cc1n[nH]c2ccc3nc(-c4ccc(C(=O)NCCN(C)C)cc4F)c4c(c3c12)CCCC4
GI50 (72 h): 47 nM

COc1ccc2/c(=N/c3ccccc3NC(=O)N3CCOCC3)cc(-c3ccc4c(c3)OCCO4)oc2c1
inhibition (CCK-8; 1 µM): 3.11%

CC1(C)CCC(CN2CCN(c3ccc(C(=O)NS(=O)(=O)c4ccc(NCC5CCOCC5)c([N+](=O)[O-])c4)c(Oc4cnc5[nH]ccc5c4)c3)CC2)=C(c2ccc(Cl)cc2)C1
GI50: 10 nM

CONC(=O)c1cccc2c1cc(C)n2-c1nc2c(c(NCc3ccccc3)n1)CCCN2
IC50 (72 h): 1400 nM

CN(C)CCNC(=O)c1ccc(-c2nc3ccc4[nH]ncc4c3c3c2CCCC3)c(F)c1
GI50 (72 h): 262 nM

NCC(=O)Nc1ccccc1/N=c1\cc(-c2ccc3c(c2)OCO3)oc2ccccc12
inhibition (CCK-8; 1 µM): 1.52%

c1ccc(COc2ccc(Nc3ccc4ncc(OCC5CCNCC5)nc4c3)cc2)cc1
EC50 (XTT; 7 days): 840 nM

Cc1n[nH]c2ccc3nc(-c4ccc(C(=O)NCCN(C)C)cc4)c4c(c3c12)CCCC4
GI50 (72 h): 54 nM

Nc1cccc(-c2ccc3ncc(OCC4CCNCC4)nc3c2)c1
EC50 (XTT; 7 days): 28300 nM

Cc1n[nH]c2ccc3nc(-c4ccc(C(=O)NCCN(C)C)cc4F)c4c(c3c12)CCCCC4
GI50 (72 h): 150 nM

c1cc(-c2cc3ncc(OCC4CCNCC4)nc3cc2-c2cccc(N3CCCCC3)c2)cc(N2CCCCC2)c1
EC50 (XTT; 7 days): 1400 nM

CS(=O)(=O)NCCC(=O)Nc1ccccc1/N=c1\cc(-c2ccc3nc(N)oc3c2)oc2ccccc12
inhibition (CCK-8; 1 µM): 8.5%
